PMC3678535 (Biochemistry, 2013)
Values joined by “and” are separate entries in the source; they are usually repeats but may differ in a detail not shown here. Identical values can stand only once. Like-named read-outs stand apart in the source and are kept apart here.

What was measured:
iNOS [1] = biological target: T1, iNOS (Mus musculus, UniProt P29477); test: NO production measured with the Griess reagent, longer incubations; type: biochemical, murine; conditions: incubations of 1, 2, 6, 12 and 24 hours
Method in brief: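 Purified murine iNOS (E. coli-expressed), 100 nM, incubated 1, 2, 6, 12 and 24 h with test compound at various concentrations, 100 μM NADPH and 10 μM H4B in 100 mM HEPES, 10% glycerol, pH 7.5. Lactate dehydrogenase added to oxidize leftover NADPH, then Griess reagents added. Nitrite/nitrate read by absorbance at 540 nm.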

iNOS [2] = biological target: T1, iNOS; test: Ferric difference spectral binding assay; set-up: species or system murine
Method in brief: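 Murine iNOS (E. coli-expressed, purified), 5 μM, in 100 mM HEPES pH 7.5 with 10 μM H4B, scanned 380–500 nm against a HEPES/H4B blank. […] Test compound titrated at 0.1–1 mM final, additions kept under 5% volume. Ks from Michaelis-Menten fit of concentration vs absorbance difference (local maximum minus minimum).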

murine iNOS [3] = biological target: T2, murine iNOS (Mus musculus, UniProt P29477); test: NO production, hemoglobin capture assay; type: biochemical
murine iNOS [4] = biological target: T2, murine iNOS; test: Inhibition of NO production; type: biochemical; conditions: 10 μM L-arginine, unit printed in cell/text as mM
Methanol oxidase (MeOX) = conditions: depending on the O2 concentration; cited from earlier work
iNOS [5] = biological target: T1, iNOS; test: Substrate uncoupling: NADPH consumption versus NO production; type: biochemical, murine; conditions: 20 μM arginine, 20 μM NHA, 100 μM NMOA, 100 μM NHMA
rat nNOS = rat nNOS (Rattus norvegicus, UniProt P29476); test: NO production, hemoglobin capture assay; type: biochemical; conditions: for Km: NO production, 22 °C, pH 7.5
Chain of rat nNOS (P29476 whole entry): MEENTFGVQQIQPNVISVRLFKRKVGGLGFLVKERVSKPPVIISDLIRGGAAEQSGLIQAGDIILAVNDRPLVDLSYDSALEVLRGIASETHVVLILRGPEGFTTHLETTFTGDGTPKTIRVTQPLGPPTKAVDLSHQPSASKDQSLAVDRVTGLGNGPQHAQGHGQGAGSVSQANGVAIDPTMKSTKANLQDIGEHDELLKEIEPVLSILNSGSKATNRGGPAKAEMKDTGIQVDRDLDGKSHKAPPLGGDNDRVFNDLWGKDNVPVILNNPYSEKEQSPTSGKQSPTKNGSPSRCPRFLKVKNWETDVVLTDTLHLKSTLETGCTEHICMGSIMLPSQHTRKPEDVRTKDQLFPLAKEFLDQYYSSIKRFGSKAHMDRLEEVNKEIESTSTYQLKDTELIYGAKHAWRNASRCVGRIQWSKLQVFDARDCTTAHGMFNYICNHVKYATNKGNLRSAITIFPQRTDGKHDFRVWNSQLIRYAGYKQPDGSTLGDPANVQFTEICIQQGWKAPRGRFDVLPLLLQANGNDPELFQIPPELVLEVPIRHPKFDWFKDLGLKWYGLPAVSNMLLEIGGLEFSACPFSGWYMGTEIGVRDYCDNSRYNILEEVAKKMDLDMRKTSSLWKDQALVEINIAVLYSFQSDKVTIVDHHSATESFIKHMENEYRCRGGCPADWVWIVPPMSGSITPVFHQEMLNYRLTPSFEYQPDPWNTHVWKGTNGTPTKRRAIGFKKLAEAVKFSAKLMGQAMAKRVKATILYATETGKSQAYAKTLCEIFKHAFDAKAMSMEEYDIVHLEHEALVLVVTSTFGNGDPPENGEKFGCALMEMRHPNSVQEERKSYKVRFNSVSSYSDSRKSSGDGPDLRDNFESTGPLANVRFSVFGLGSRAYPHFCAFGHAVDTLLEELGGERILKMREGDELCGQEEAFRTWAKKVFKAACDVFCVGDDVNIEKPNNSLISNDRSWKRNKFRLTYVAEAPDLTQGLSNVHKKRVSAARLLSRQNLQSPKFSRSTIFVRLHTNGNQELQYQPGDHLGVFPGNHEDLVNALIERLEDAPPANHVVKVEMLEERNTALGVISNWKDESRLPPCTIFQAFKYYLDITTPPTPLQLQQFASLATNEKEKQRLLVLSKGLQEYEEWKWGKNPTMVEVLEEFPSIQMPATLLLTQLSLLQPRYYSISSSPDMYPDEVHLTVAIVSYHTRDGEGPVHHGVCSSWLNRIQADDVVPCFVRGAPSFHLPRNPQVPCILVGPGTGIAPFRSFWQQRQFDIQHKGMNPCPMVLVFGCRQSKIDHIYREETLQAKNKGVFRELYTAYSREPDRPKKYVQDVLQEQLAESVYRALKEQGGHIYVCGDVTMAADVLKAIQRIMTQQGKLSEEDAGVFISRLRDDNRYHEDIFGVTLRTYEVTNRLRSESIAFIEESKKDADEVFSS

iNOS [6] = biological target: T1, iNOS; test: One-carbon metabolite of [14C]-NMOA-iNOS reaction; type: biochemical, murine; conditions: MeOX/FDH conversion, scintillation counting
NOS = conditions: cited from earlier work
[7] = cited from earlier work
[8] = read-out: Ks (spectral binding constant), imidazole displacement

With `CON(C)C(=N)NCCC[C@H](N)C(=O)O` [NMMA, N^ω-methoxy-N^ω-methyl-L-arginine] the “NO production (Griess reagent)” value (iNOS [1]) was “absence of NO production” and the Kd (iNOS [2]; [8]) was 0.07 ± 0.005 mM.

For `CC(C)(C)ONC(=N)NCCC[C@H](N)C(=O)O` [tBOA, N^ω-tert-butyloxy-L-arginine], the kcat (murine iNOS [3]) was 0.005 ± 0.0017 s⁻¹, the Km (murine iNOS [3]; unit printed in cell/text as mM) was 2.7 ± 0.8 mM and the Ki (murine iNOS [4]) was 7.4 ± 4.5 mM.

For `CO` [methanol], the Km (Methanol oxidase (MeOX)) is listed as about 2000 µM.

In the case of `CN(O)C(=N)NCCC[C@H](N)C(=O)O` [NHMA, N^ω-hydroxy-N^ω-methyl-L-arginine], the “NADPH:NO (moles of NADPH consumed per mole of NO formed)” value (iNOS [5]) is reported as 15 and 15.0 ± 2.7, the kcat (murine iNOS [3]) is reported as 0.015 ± 0.0083 s⁻¹ and the “kcat, times lower compared to NHA” value (murine iNOS [3]) is reported as “about 18 times”. For the same compound, the Km (murine iNOS [3]; NO production, 22 °C, pH 7.5) was 0.034 ± 0.006 mM, the Kd (iNOS [2]; [8]) was 0.034 ± 0.004 mM and the kcat (rat nNOS) was 0.0167 ± 0.0033 s⁻¹. For the same compound, the “kcat, times lower compared to NHA” value (rat nNOS) was about 13 times and the Km (rat nNOS) was 2 ± 0.4 µM.

For `[14CH3]ONC(=N)NCCC[C@H](N)C(=O)O` [[^14C]-NMOA, N^ω-[^14C]-methoxy-L-arginine], the One-carbon metabolite (iNOS [6]) was “methanol”.

In the case of `CN(CCC[C@H](N)C(=O)O)C(=N)N` [dMA, N^δ-Methyl-L-arginine], the Ki (NOS; binds weakly to the NOS active site) is given as 1400 µM.

In the case of `CONC(=N)NCCC[C@H](N)C(=O)O` [NMOA, N^ω-methoxy-L-arginine], the “NADPH:NO (moles of NADPH consumed per mole of NO formed)” value (iNOS [5]) is reported as 8 and 8.0 ± 1.5, the kcat (murine iNOS [3]) is reported as 0.0783 ± 0.0217 s⁻¹ and the “kcat, times lower compared to NHA” value (murine iNOS [3]) is reported as “about 4 times”. The Km (murine iNOS [3]; NO production, 22 °C, pH 7.5) was 0.088 ± 0.008 mM, the Kd (iNOS [2]; [8]) was 0.122 ± 0.02 mM and the kcat (rat nNOS) was 0.03 ± 0.0083 s⁻¹. The “kcat, times lower compared to NHA” value (rat nNOS) was about 7 times and the Km (rat nNOS) was 11 ± 2 µM.

For `N=C(NO)NCCC[C@H](N)C(=O)O` [NHA, N^ω-hydroxy-L-arginine, reference compound], the pKa [7] is given as 8.5, the “NADPH:NO (moles of NADPH consumed per mole of NO formed)” value (iNOS [5]) is given as 0.7 ± 0.3 and the kcat (murine iNOS [3]) is given as 0.267 ± 0.033 s⁻¹. It also gave a Km (murine iNOS [3]; NO production, 22 °C, pH 7.5) of 0.022 ± 0.005 mM, a Kd (iNOS [2]; [8]) of 0.029 ± 0.004 mM and a kcat (rat nNOS) of 0.217 ± 0.067 s⁻¹. For the same compound, the Km (rat nNOS) was 5.7 ± 2.1 µM.

For `CN=C(N)NCCC[C@H](N)C(=O)O` [NMA, N^ω-Methyl-L-arginine], the kinact (NOS; inactivator of NOS) is given as 0.07 min⁻¹, the KI (inactivation) (NOS; read-out: KI (inactivation), inactivator of NOS) is given as 2.7 µM and the Ki (NOS; read-out: Ki (competitive inhibitor), competitive inhibitor of NOS) is given as 0.2 µM.

In the case of `N=C(N)NCCC[C@H](N)C(=O)O` [arginine, L-arginine, reference compound], the “NADPH:NO (moles of NADPH consumed per mole of NO formed)” value (iNOS [5]) is reported as 1.5.

In the case of `c1c[nH]cn1` [imidazole, reference compound], the Kd (iNOS [2]; [8]) is reported as 0.12 to 0.15 mM.

In the case of `C=O` [formaldehyde], the Km (Methanol oxidase (MeOX)) is given as 2500 µM.

In the case of `CN(CCC[C@H](N)C(=O)O)C(=N)NO` [MHA, N^δ-methyl- N^ω-hydroxy-L-arginine], the “NO production (Griess reagent)” value (iNOS [1]) is reported as “absence of NO production”, the Ki (murine iNOS [4]) is reported as over 10 mM and the Kd (iNOS [2]; read-out: Ks (spectral binding constant), unit printed in cell/text as mM) is reported as over 10 mM.

For `CCONC(=N)NCCC[C@H](N)C(=O)O` [NEOA, N^ω-ethoxy-L-arginine], the “NO production (Griess reagent)” value (iNOS [1]) was “absence of NO production” and the Kd (iNOS [2]; [8]) was 0.12 ± 0.013 mM.
